Data taken from ChEMBL document CHEMBL1148634 (J Med Chem, 2006).
The source made the active and inactive calls. No cut-off for these calls is given here.

Key:
[1] = test system: Melanophore; experiment: Agonist activity in Xenopus laevis melanophore assessed as potency for pigment aggregation at 10 uM; type: functional, cell-based
Outline: (§1)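 A clonal Xenopus laevis melanophore line was grown in 96-well plates, and medium was switched to 0.7 × L-15 18 h before testing. Initial absorbance at 630 nm was read, analogue was added, and final absorbance was read after 60 min. Response was the fractional change 1 − (Af/Ai).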

[2] = biological target: T1, Melatonin receptor type 1A (Homo sapiens, UniProt P48039); experiment: Displacement of 2-[125I]iodomelatonin from human recombinant MT1 receptor expressed in NIH3T3 cells; type: cell-based
[3] = biological target: T2, Melatonin receptor type 1B (Homo sapiens, UniProt P49286); experiment: Displacement of 2-[125I]iodomelatonin from human recombinant MT2 receptor expressed in NIH3T3 cells; type: cell-based
T2 sequence (P49286 whole entry): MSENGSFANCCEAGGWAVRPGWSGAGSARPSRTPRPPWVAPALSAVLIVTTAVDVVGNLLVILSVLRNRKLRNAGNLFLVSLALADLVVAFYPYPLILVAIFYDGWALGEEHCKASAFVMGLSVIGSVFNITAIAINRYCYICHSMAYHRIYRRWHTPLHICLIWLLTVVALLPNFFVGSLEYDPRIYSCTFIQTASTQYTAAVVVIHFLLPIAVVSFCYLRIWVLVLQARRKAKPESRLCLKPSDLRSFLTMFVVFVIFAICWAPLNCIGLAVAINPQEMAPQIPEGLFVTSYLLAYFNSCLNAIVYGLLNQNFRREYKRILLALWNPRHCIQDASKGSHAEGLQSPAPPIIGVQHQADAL

[4] = test system: Melanophore; experiment: Agonist activity in Xenopus laevis melanophore assessed as potency for pigment aggregation; type: functional, cell-based; outline: as §1
[5] = test system: Melanophore; experiment: Antagonist activity in Xenopus laevis melanophore assessed as potency for pigment aggregation; type: functional, cell-based
Outline: (§2)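 Antagonism of the pigment aggregation response was tested on a clonal Xenopus laevis melanophore line.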

[6] = test system: Melanophore; experiment: Antagonist activity in Xenopus laevis melanophore assessed as potency for pigment aggregation at 10 uM; type: functional, cell-based; outline: as §2
[7] = test system: Melanophore; experiment: Potency for pigment aggregation in Xenopus laevis melanophore at 10 uM relative to melatonin; type: functional
[8] = biological target: T1, Melatonin receptor type 1A; experiment: Activity at MT1 receptor expressed in NIH3T3 cells assessed as inhibition of forskolin-stimulated cAMP synthesis; type: functional, cell-based; conditions: filed as agonist
Outline: (§3)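 NIH 3T3 cells stably expressing cloned human MT1 or MT2 receptors were pretreated with IBMX (25 µM, 10 min), then given forskolin (1 µM, 10 min) with or without test agent. Cyclic AMP was measured in duplicate by radioimmunoassay for each cell sample. Data are mean ± SEM of quadruplicate cell samples.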

[9] = biological target: T3, Melatonin receptor type 1B (Homo sapiens) (UniProt P49286); experiment: Activity at MT2 receptor expressed in NIH3T3 cells assessed as inhibition of forskolin-stimulated cAMP synthesis; type: functional, cell-based; conditions: filed as agonist; outline: as §3
T3 sequence (whole entry): T2 sequence (P49286 whole entry)

[10] = biological target: T1, Melatonin receptor type 1A; experiment: Activity at MT1 receptor expressed in NIH3T3 cells assessed as inhibition of forskolin-stimulated cAMP synthesis at 1 uM; type: functional, cell-based; outline: as §3
[11] = biological target: T1, Melatonin receptor type 1A; experiment: Activity at MT1 receptor expressed in NIH3T3 cells assessed as inhibition of […] cAMP synthesis; type: functional, cell-based; conditions: filed as antagonist
Outline: (§4)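 Antagonism was tested in NIH 3T3 cells expressing human MT1. […] Cyclic AMP was measured in duplicate by radioimmunoassay. Data are mean ± SEM of quadruplicate cell samples.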

[12] = biological target: T1, Melatonin receptor type 1A; experiment: Activity at MT1 receptor expressed in NIH3T3 cells assessed as inhibition of forskolin-stimulated cAMP synthesis at 10 uM; type: functional, cell-based; outline: as §3
[13] = biological target: T1, Melatonin receptor type 1A; experiment: Activity at MT1 receptor expressed in NIH3T3 cells assessed as inhibition of […] cAMP synthesis at 10 uM; type: functional, cell-based; conditions: filed as antagonist; outline: as §4
[14] = Xenopus laevis, Melanophore, read-out: EC50

T1 sequence (P48039 whole entry): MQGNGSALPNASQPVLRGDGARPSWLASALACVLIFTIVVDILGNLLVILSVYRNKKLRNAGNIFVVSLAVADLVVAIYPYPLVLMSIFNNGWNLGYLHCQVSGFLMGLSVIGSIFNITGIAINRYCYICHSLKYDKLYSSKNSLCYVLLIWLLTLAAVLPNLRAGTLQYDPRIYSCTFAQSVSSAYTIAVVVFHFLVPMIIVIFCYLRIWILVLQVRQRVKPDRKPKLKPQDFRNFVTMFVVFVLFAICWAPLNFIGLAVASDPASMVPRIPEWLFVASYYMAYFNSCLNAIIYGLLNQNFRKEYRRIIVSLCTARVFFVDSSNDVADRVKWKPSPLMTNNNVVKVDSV

| Ki [2] | Ki [3] | IC50 [5] | EC50 [4, 14] | Compound | Activity [6] | further results |
| --- | --- | --- | --- | --- | --- | --- |
| 714 nM | 3770 nM | > 10000 nM |  | COc1ccc2c(c1)c(C1(CNC(=O)C3CCC3)CCC1)cn2C |  | Activity [1]: inactive; EC50 ([4]; melanophore): Not Active |
| 468 nM | 257 nM | 1180 nM |  | COc1ccc2c(c1)c(C1(CNC(=O)C3CC3)CCCC1)cn2C |  | Activity [1]: inactive |
|  | 0.27 nM |  |  | COc1ccc2c(c1)c(C(C)CNC(C)=O)cn2C (stereo in doubt; (-)6a) [listing 1 of 2 here] |  | EC50 ([4]; melanophore, read-out: EC50): 10.8 nM |
| 176 nM | 90 nM |  | 10.5 nM | COc1ccc2c(c1)c(C1(CNC(C)=O)CC1)cn2C | inactive |  |
| 34 nM | 4.4 nM | 826 nM | 980 nM | CCC(=O)NCC1(c2cn(C)c3ccc(OC)cc23)CCC1 |  | Activity [7]: 20% |
| 4.27 nM | 0.47 nM |  | 1 nM | CCCC(=O)NCC(C)c1cn(C)c2ccc(OC)cc12 (configuration not stated) | inactive |  |
| 8.2 nM | 3.3 nM |  | 1.67 nM | COc1ccc2[nH]cc(C3(CNC(C)=O)CCC3)c2c1 | inactive |  |
| 724 nM | 1740 nM | 3030 nM |  | CCCC(=O)NCC1(c2cn(C)c3ccccc23)CCC1 |  | EC50 ([4]; melanophore): Not Active |
| 148 nM | 66.1 nM | 628 nM |  | COc1ccc2c(c1)c(C1(CNC(C)=O)CCCC1)cn2C |  | Activity [1]: inactive |
| 65.7 nM | 32 nM |  | 0.99 nM | CCC(=O)NCC1(c2c[nH]c3ccc(OC)cc23)CCC1 | inactive |  |
|  |  |  |  | COc1ccc2c(c1)c(C(C)CNC(C)=O)cn2C (single isomer, unassigned; (+)) [listing 1 of 2 here] | inactive |  |
| 302 nM | 102 nM | 811 nM |  | CCC(=O)NCC1(c2cn(C)c3ccc(OC)cc23)CCCC1 |  | Activity [1]: inactive |
| 6.03 nM | 1.15 nM |  | 1.26 nM | CCC(=O)NCC(C)(C)c1cn(C)c2ccc(OC)cc12 | inactive |  |
| 2190 nM | 1260 nM | 1250 nM |  | CC(=O)NCC1(c2cn(C)c3ccccc23)CCC1 |  | EC50 ([4]; melanophore): Not Active |
| 116 nM | 57.4 nM |  | 2.56 nM | CCCC(=O)NCC1(c2c[nH]c3ccc(OC)cc23)CCC1 | inactive | Activity [8]: Agonist; Activity [9]: Agonist |
| 307 nM | 138 nM | 2070 nM |  | COc1ccc2c(c1)c(C1(CNC(=O)C3CC3)CCC1)cn2C |  | Activity [1]: inactive |
| 8.51 nM | 0.74 nM |  | 1 nM | CCCC(=O)NCC(C)(C)c1cn(C)c2ccc(OC)cc12 | inactive | Activity [8]: Agonist; Activity [9]: Agonist |
| 10.6 nM | 0.86 nM |  | 2 nM | CCCC(=O)NCC1(c2cn(C)c3ccc(OC)cc23)CCC1 | inactive | Activity [7]: 92%; Activity [10]: inactive; Activity [11]: Antagonist |
|  | 0.5 nM |  |  | COc1ccc2c(c1)c(C(C)CNC(C)=O)cn2C (single isomer, unassigned; (+)) [listing 2 of 2 here] |  | EC50 ([4]; melanophore, read-out: EC50): 0.98 nM |

| Ki [2] | Ki [3] | IC50 [5] | EC50 [4, 14] | Compound | Activity [6] | further results |
| --- | --- | --- | --- | --- | --- | --- |
| 57.8 nM | 28.9 nM | 2500 nM |  | COc1ccc2[nH]cc(C3(CNC(=O)C4CC4)CCC3)c2c1 |  | Activity [1]: inactive |
|  |  |  |  | COc1ccc2c(c1)c(C(C)CNC(C)=O)cn2C (stereo in doubt; 6a) [listing 1 of 2 here] | inactive |  |
| 617 nM | 1440 nM | 3440 nM |  | Cn1cc(C2(CNC(=O)C3CC3)CCC2)c2ccccc21 |  | EC50 ([4]; melanophore): Not Active |
|  |  |  | 0.063 nM | COc1ccc2[nH]cc(CCNC(C)=O)c2c1 [MELATONIN] | inactive |  |
|  | 0.41 nM |  |  | COc1ccc2c(c1)c(C(C)CNC(C)=O)cn2C (stereo in doubt; 6a) [listing 2 of 2 here] |  | EC50 ([4]; melanophore, read-out: EC50): 1.72 nM |
| 86 nM | 39 nM |  | 6.8 nM | CCC(=O)NCC1(c2cn(C)c3ccc(OC)cc23)CC1 | inactive |  |
| 1510 nM | 1050 nM | 1150 nM |  | CCC(=O)NCC1(c2cn(C)c3ccccc23)CCC1 |  | EC50 ([4]; melanophore): Not Active |
| 479 nM | 407 nM | 1770 nM |  | COc1ccc2c(c1)c(C1(CNC(=O)C3CCC3)CCCC1)cn2C |  | Activity [1]: inactive |
| 4.9 nM | 1.02 nM |  | 3.72 nM | CCC(=O)NCC(C)c1cn(C)c2ccc(OC)cc12 (configuration not stated) | inactive |  |
| 1.67 nM | 2.94 nM |  | 0.049 nM | COc1ccc2[nH]cc(C(C)CNC(C)=O)c2c1 (configuration not stated) | inactive |  |
| 589 nM | 85.1 nM | 1640 nM |  | CCCC(=O)NCC1(c2cn(C)c3ccc(OC)cc23)CCCC1 |  | Activity [1]: inactive; Activity [12]: inactive; Activity [13]: Antagonist |
| 493 nM | 62.2 nM | > 10000 nM |  | COc1ccc2[nH]cc(C3(CNC(=O)C4CCC4)CCC3)c2c1 |  | Activity [1]: inactive |
| 1.12 nM | 2.75 nM |  | 0.0072 nM | COc1ccc2[nH]cc(C(C)(C)CNC(C)=O)c2c1 | inactive | Activity [8]: Agonist; Activity [9]: Agonist |
| 11.5 nM | 1.29 nM |  | 6.31 nM | COc1ccc2c(c1)c(C(C)(C)CNC(C)=O)cn2C | inactive |  |
| 212 nM | 7.5 nM |  | 1.7 nM | CCCC(=O)NCC1(c2cn(C)c3ccc(OC)cc23)CC1 | inactive | Activity [8]: Agonist; Activity [9]: Agonist |
|  |  |  |  | COc1ccc2c(c1)c(C(C)CNC(C)=O)cn2C (stereo in doubt; (-)6a) [listing 2 of 2 here] | inactive |  |
| 483 nM | 72 nM | 637 nM | 1010 nM | COc1ccc2c(c1)c(C1(CNC(C)=O)CCC1)cn2C |  | Activity [7]: 8% |
| 170 nM | 33.1 nM |  | 57.5 nM | COc1ccc2c(c1)c(C(C)(C)CNC(=O)C1CCC1)cn2C | inactive |  |
